Read-outs that look alike come from different tables or passages of the source.
Key:
Assay type in all cases: biochemical
[1] = biological target: T1, LManII (lysosomal α-mannosidase) (Drosophila melanogaster, UniProt Q9VKV1); experiment: α-mannosidase inhibition assay with pNP-Man, LManII; settings: for Ki: Dixon plots, pNP-Man 0.5-4 mM
T1 sequence (Q9VKV1 25-1080): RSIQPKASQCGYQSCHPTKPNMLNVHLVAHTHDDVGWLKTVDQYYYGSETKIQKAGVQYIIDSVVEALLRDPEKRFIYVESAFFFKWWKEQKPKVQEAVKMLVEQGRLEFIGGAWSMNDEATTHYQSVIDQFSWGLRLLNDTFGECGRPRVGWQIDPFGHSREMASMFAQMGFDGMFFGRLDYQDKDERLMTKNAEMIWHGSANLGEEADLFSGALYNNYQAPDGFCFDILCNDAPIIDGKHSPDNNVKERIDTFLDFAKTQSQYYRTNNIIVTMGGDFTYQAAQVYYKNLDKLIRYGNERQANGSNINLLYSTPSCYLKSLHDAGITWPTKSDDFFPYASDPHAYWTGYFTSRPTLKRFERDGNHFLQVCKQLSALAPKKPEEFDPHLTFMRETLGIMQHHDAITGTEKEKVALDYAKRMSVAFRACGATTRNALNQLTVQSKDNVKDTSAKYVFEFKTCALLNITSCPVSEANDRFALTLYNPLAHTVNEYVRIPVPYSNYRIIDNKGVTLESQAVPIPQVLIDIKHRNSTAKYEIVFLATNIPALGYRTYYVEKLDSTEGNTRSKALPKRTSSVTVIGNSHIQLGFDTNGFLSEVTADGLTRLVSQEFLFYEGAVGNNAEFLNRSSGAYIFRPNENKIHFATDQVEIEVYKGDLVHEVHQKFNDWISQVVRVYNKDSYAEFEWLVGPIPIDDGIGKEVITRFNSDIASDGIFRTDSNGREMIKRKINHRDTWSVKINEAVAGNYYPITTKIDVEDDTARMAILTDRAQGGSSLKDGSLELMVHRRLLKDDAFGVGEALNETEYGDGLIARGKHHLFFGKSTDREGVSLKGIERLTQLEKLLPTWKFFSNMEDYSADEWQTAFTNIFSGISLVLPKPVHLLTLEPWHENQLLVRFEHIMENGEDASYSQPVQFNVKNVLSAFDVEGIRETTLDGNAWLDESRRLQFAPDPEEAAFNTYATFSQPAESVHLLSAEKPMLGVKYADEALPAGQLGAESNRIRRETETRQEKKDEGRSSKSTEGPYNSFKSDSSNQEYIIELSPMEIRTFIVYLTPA
How it was run: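 Recombinant Drosophila lysosomal α-mannosidase, isolated and purified, assayed in 50 mM acetate buffer at pH 5.2. Compound (50 mM DMSO solution diluted in water) preincubated with enzyme 5 min at rt before pNP-Man was added. Incubated 1-2 h at 37 °C, stopped with 0.5 M sodium carbonate, p-nitrophenol read at 405 nm. […] Three independent experiments in duplicate.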

[2] = biological target: T2, JBMan (Jack bean α-mannosidase) (Canavalia ensiformis, UniProt C0HJB3); experiment: α-mannosidase inhibition assay with pNP-Man, JBMan
T2 sequence (C0HJB3 1-981): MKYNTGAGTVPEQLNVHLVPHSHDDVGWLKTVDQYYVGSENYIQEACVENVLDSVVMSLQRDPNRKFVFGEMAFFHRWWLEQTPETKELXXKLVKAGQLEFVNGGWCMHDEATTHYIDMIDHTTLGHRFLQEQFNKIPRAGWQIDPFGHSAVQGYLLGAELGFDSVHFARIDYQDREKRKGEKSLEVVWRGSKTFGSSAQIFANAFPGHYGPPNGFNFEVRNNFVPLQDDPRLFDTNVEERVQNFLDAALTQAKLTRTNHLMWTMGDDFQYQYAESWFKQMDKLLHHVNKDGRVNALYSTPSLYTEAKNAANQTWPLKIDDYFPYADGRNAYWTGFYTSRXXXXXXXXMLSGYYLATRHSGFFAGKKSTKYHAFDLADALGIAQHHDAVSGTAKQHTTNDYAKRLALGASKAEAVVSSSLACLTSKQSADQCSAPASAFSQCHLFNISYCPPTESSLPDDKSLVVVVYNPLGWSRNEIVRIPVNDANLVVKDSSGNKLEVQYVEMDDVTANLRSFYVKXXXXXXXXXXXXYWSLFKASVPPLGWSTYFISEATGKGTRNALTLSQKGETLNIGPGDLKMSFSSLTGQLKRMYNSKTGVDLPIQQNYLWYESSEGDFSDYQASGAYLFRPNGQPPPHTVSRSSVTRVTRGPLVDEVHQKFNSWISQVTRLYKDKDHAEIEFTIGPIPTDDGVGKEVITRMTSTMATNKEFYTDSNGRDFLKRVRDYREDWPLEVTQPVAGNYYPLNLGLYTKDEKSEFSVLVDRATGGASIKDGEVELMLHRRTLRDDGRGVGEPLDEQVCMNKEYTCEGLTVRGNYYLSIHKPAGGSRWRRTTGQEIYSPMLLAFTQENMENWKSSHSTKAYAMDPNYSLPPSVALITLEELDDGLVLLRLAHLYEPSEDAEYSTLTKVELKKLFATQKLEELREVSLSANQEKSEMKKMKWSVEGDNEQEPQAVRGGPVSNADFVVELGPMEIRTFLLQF
How it was run: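 Commercial jack bean α-mannosidase (0.05 μg protein) in 50 mM acetate buffer, pH 5.0. Compound taken from a 50 mM DMSO solution, diluted in water, and preincubated with enzyme 5 min at rt. pNP-Man was added and the reaction ran 1-2 h at 37 °C. Stopped with 0.5 M sodium carbonate; p-nitrophenol read at 405 nm. […] Three independent experiments in duplicate.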

[3] = tested on: Golgi-type mannosidases (GMIIb and AMAN-2); experiment: inhibition of and selectivity toward Golgi-type mannosidases, stated jointly; settings: IC50(LManII)/IC50(GMIIb) or IC50(JBMan)/IC50(AMAN-2)
[4] = read-out: IC50 LManII, 2 mM pNP-Man, pH 5.2
[5] = read-out: IC50 JBMan, 2 mM pNP-Man, pH 5.0
[6] = read-out: Ki JBMan, Dixon plots, pNP-Man 0.5-4 mM, pH 5.0

SMILES | IC50 [1, 4] | IC50 [2, 5] | IC50 [1] | IC50 [2] | also measured
OC[C@@H]1[C@H](O)[C@H](O)CN1Cc1ccccc1 [Compound 4, N-Benzyl-1,4-dideoxy-1,4-imino-d-lyxitol] | – | – | 675 ± 67 µM | 1080 ± 185 µM | –
Cl.N=C(N)NCc1ccc(CN2C[C@@H](O)[C@@H](O)[C@H]2CO)cc1 [Compound 9, 1,4-Dideoxy-N-4-guanidinomethylbenzyl-1,4-imino-d-lyxitol hydrochloride] | 340 ± 35 µM | 115 ± 6.7 µM | – | – | Ki ([1]; read-out: Ki LManII, pH 5.2): 165 µM; Ki [2, 6]: 52.4 µM
OCC1C(O)C(O)CN1Cc1ccc(I)cc1 (stereo not drawn) [Compound 16, 1,4-Dideoxy-1,4-imino-N-4-iodobenzyl-d-lyxitol] | 460 ± 53 µM | 940 ± 24 µM | – | – | –
OC[C@@H]1[C@H](O)[C@H](O)CN1CC1CCCCC1 [Compound 19, N-Cyclohexylmethyl-1,4-dideoxy-1,4-imino-d-lyxitol] | – | – | 190 ± 53 µM | 1290 ± 113 µM | –
OC[C@@H]1[C@H](O)[C@H](O)CN1CC1CCOCC1 [Compound 20] | 980 ± 102 µM | 2550 ± 63 µM | – | – | –
CCCCCCCCCCCCN1C[C@@H](O)[C@@H](O)[C@H]1CO [Compound 21, 1,4-Dideoxy-N-dodecyl-1,4-imino-d-lyxitol] | – | – | 11.8 ± 1.2 µM | 20.3 ± 4.4 µM | –
Cl.N=C(N)NCCCCCCCCCCN1C[C@@H](O)[C@@H](O)[C@H]1CO [Compound 25, 1,4-Dideoxy-N-(10-guanidinodecyl)-1,4-imino-d-lyxitol hydrochloride] | – | – | 8.3 ± 2.1 µM | 8.3 ± 1.2 µM | –
Cl.N=C(N)CCCCCCCCCN1C[C@@H](O)[C@@H](O)[C@H]1CO [Compound 26, N-(9-amidinononyl)-1,4-dideoxy-1,4-imino-d-lyxitol hydrochloride] | – | – | 6.7 ± 1.2 µM | 4.7 ± 1.2 µM | Ki ([1]; Ki LManII, pH 5.2): 3.2 µM; Ki [2]: 1.4 µM

Second part, led by results:

IC50 [1, 4] | IC50 [2, 5] | SMILES | IC50 [1] | IC50 [2] | also measured
845 ± 170 µM | 1950 ± 250 µM | OC[C@@H]1[C@H](O)[C@H](O)CN1Cc1ccc2ccccc2c1 [Compound 17, 1,4-Dideoxy-1,4-imino-N-(naphthalen-2-ylmethyl)-d-lyxitol] | – | – | selectivity index (SI) toward Golgi-type enzymes [3]: > 100
12 ± 1.3 µM | 18 ± 1.7 µM | OCC1C(O)C(O)CN1CCc1cccc2ccccc12 (stereo not drawn) [Compound 18, 1,4-Dideoxy-1,4-imino-N-(2-(naphthalen-1-yl)ethyl)-d-lyxitol] | – | – | Ki ([1]; read-out: Ki LManII, pH 5.2): 3.9 µM; Ki [2, 6]: 6.5 µM

— article PMC7614232 (Organic & biomolecular chemistry, 2022)
